Results from ChEMBL document CHEMBL2016448, “Discovery of new piperidine amide triazolobenzodiazepinones as intestinal-selective CCK1 receptor agonists” (Bioorg Med Chem Lett, 2012).

Assays:
[1] = biological target: T1, Cholecystokinin receptor type A (Homo sapiens, UniProt P32238); test: Agonist activity at human CCK1 receptor assessed as increase in CCK8-induced calcium release incubated in dark for 30 mins followed by light incubation for 30 mins measured by FLIPR assay; format: functional
T1 sequence (P32238 whole entry): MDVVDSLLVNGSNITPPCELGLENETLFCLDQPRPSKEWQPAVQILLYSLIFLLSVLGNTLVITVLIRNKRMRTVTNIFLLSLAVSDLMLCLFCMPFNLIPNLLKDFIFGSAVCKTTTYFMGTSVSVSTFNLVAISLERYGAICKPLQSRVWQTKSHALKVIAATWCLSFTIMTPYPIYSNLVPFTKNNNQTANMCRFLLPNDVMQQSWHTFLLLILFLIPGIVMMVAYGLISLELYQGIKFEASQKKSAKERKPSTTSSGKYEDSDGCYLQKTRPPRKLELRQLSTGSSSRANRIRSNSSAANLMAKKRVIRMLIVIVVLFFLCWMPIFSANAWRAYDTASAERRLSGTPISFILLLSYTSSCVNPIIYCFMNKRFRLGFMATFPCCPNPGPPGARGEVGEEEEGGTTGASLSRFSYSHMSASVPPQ
Summary of the method: (§1)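 FLIPR functional assay in CHO cells expressing human CCK1R. Agonism expressed as % of the CCK-8 peptide response. Initial screen at 30 µM, with >30% counted as active. Actives then run as full dose–response. EC50 is the geometric mean of at least 2 independent experiments.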

[2] = biological target: T2, Cholecystokinin receptor type A (Homo sapiens) (UniProt P32238); test: Agonist activity at human CCK1 receptor assessed as increase in CCK8-induced calcium release incubated in dark for 30 mins followed by light incubation for 30 mins measured by FLIPR assay relative to CCK8; format: functional; summary of the method: as §1
T2 sequence (whole entry): T1 sequence (P32238 whole entry)

[3] = biological target: T1, Cholecystokinin receptor type A; test: Displacement of [125I]-CCK-8 from human CCK1 receptor expressed in CHO cells after 90 mins by liquid scintillation counting
[4] = Lipophilicity, log D of the compound at pH 7.4; format: physicochemical; conditions: buffer, read-out: logD
[5] = Free intrinsic clearance in human microsomes; format: ADME, Microsome
Summary of the method: (§2)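 Intrinsic clearance measured in human liver microsomes. The free value is corrected for microsomal binding.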

Mus musculus = test: Antiobesity in C57Bl/6J mouse assessed as reduction in gall bladder weight at 0.6 mg/kg, po measured after 1 hr relative to control; format: functional; parameters: scale not given: the % may be the effect or the level left
[6] = Drug excretion in Sprague-Dawley rat bile at 1 mg/kg, iv measured after 24 hrs; format: ADME, organism-based; parameters: dose 1 mg/kg, route intravenous; conditions: read-out: Ae
Summary of the method: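 Bile-cannulated rats dosed iv at 1 mg/kg. Bile collected over 24 h and % of dose excreted into bile determined.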

[7] = Intrinsic clearance in human microsomes; format: ADME, Microsome; summary of the method: as §2

| Compound | EC50 [1] [nM] | Efficacy [2] [%] | IC50 [3] [nM] | logD [4] | CL free [5] [µL/min/mg] | clearance [7] [µL/min/mg] | Activity (Mus musculus) [%] | dose excreted at 24 h [6] [%] |
| --- | --- | --- | --- | --- | --- | --- | --- | --- |
| O=C1C(Cc2c[nH]c3ccccc23)c2nnc(-c3ccccc3)n2-c2ccccc2N1CC(=O)N1CCCC1c1ccccc1 (mixture of isomers) | 2120 | 83 | 168 |  |  |  |  |  |
| Cc1cccc(CC2CCCCN2C(=O)CN2C(=O)[C@@H](Cc3n[nH]c4ccccc34)c3nnc(-c4ccccc4)n3-c3ccccc32)c1 (stereo partly specified) | 669 | 75 | 87.6 | 5.1 |  |  |  |  |
| O=C(CN1C(=O)C(Cc2c[nH]c3ccccc23)c2nnc(-c3ccccc3)n2-c2ccccc21)N1CCC(Cc2ccccc2)C1 (mixture of isomers) | 1310 | 85 | 68.6 |  |  | 148 |  |  |
| CC(C)C1CCCCN1C(=O)CN1C(=O)C(Cc2c[nH]c3ccccc23)c2nnc(-c3ccccc3)n2-c2ccccc21 (mixture of isomers) | 494 | 95 | 80.1 |  |  | 220 |  |  |
| O=C1C(Cc2c[nH]c3ccccc23)c2nnc(-c3ccccc3)n2-c2ccccc2N1CC(=O)N1CCCCC1Cc1ccncc1 (mixture of isomers) | 421 | 89 | 340 |  |  | 111 |  |  |
| CC(C)N(Cc1ccccc1)C(=O)CN1C(=O)[C@@H](Cc2n[nH]c3ccccc23)c2nnc(-c3ccccc3)n2-c2ccccc21 | 380 | 72 | 38.1 | 4.7 |  |  |  |  |

Now those with a lower EC50 [1], led by results:

| EC50 [1] [nM] | Efficacy [2] [%] | IC50 [3] [nM] | logD [4] | CL free [5] [µL/min/mg] | clearance [7] [µL/min/mg] | Compound | Activity (Mus musculus) [%] | dose excreted at 24 h [6] [%] |
| --- | --- | --- | --- | --- | --- | --- | --- | --- |
| 84.2 | 78 | 44.7 |  |  | 146 | O=C1C(Cc2c[nH]c3ccccc23)c2nnc(-c3ccccc3)n2-c2ccccc2N1CC(=O)N1CCCCC1Cc1ccccc1 (mixture of isomers) |  |  |
| 12.9 | 103 | 36 | 4.6 | 846 |  | O=C1[C@@H](Cc2n[nH]c3ccccc23)c2nnc(-c3ccccc3)n2-c2ccccc2N1CC(=O)N1CCCCC1Cc1ccccc1 (stereo partly specified) | 91 | 0.32 |
| 2.7 | 100 | 9.9 | 3.1 | 154 |  | COCCC1CCCCN1C(=O)CN1C(=O)[C@@H](Cc2n[nH]c3ccccc23)c2nnc(-c3ccccc3)n2-c2ccccc21 (single isomer, unassigned) | 85 | 0.26 |
